Converted amounts (≈) assume the structure as drawn.
Columns and labels:
Assay type in all cases: functional
Aspergillus niger [1] = experiment: Antifungal activity against Aspergillus niger ATCC 9029 after 48 hrs by paper disk diffusion technique
In short: (§1)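 Fungal disc diffusion. Autoclaved (120 °C, 30 min) medium is inoculated at 40–50 °C with 1 ml/100 ml of a 10⁵ cfu/ml McFarland-matched suspension and poured to 3–4 mm. Compound-impregnated paper discs in dimethyl formamide are applied. Plates are held 1 h at room temperature, then incubated 48 h at 37 °C.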

[2] = test system: Staphylococcus epidermidis; experiment: Antibacterial activity against Staphylococcus epidermidis ATCC 155 after 24 hrs by agar streak dilution method; settings: ATCC 155, 24 h
In short: (§2)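 Agar streak dilution MIC. Stock […] in dimethyl formamide. Graded quantities go into molten sterile nutrient agar, poured at 40–50 °C to 3–4 mm depth and left to solidify. Plates are streaked with about 10⁵ cfu/ml bacterial suspension and incubated 24 h at 37 °C. MIC is the lowest concentration with no visible growth.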

Aspergillus fumigatus [3] = experiment: Antifungal activity against Aspergillus fumigatus ATCC 46645 after 48 hrs by agar streak dilution method; settings: ATCC 46645, 48 h
In short: as §2, with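 “Fungal agar” for “Agar”, “dilution.” for “dilution MIC.”, “Sabouraud dextrose” for “nutrient”, “inoculated” for “streaked”, “cfu/ml” for “cfu/ml bacterial”, “48” for “24”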

Staphylococcus aureus [4] = experiment: Antibacterial activity against Staphylococcus aureus ATCC 9144 after 24 hrs by paper disk diffusion technique
In short: (§3)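 Paper disc diffusion. Nutrient agar autoclaved 120 °C, 30 min, then inoculated at 40–50 °C with 1 ml/100 ml of a 10⁵ cfu/ml suspension matched to McFarland standard and poured to 3–4 mm. Discs impregnated with compound in dimethyl formamide are laid on the solidified agar. Plates are held 1 h at room temperature, then 24 h at 37 °C.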

Aspergillus niger [5] = experiment: Antifungal activity against Aspergillus niger ATCC 9029 after 48 hrs by agar streak dilution method; settings: ATCC 9029, 48 h
In short: as §2, with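 “Fungal agar” for “Agar”, “dilution.” for “dilution MIC.”, “Sabouraud dextrose” for “nutrient”, “inoculated” for “streaked”, “cfu/ml” for “cfu/ml bacterial”, “48” for “24”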

Bacillus cereus [6] = experiment: Antibacterial activity against Bacillus cereus ATCC 11778 after 24 hrs by agar streak dilution method; settings: ATCC 11778, 24 h; in short: as §2
Micrococcus luteus [7] = experiment: Antibacterial activity against Micrococcus luteus ATCC 4698 after 24 hrs by agar streak dilution method; settings: NCTC 2665, 24 h; in short: as §2
Escherichia coli [8] = experiment: Antibacterial activity against Escherichia coli ATCC 25922 after 24 hrs by agar streak dilution method; settings: ATCC 25922, 24 h; in short: as §2
Pseudomonas aeruginosa [9] = experiment: Antibacterial activity against Pseudomonas aeruginosa ATCC 2853 after 24 hrs by agar streak dilution method; settings: ATCC 2853, 24 h; in short: as §2
Micrococcus luteus [10] = experiment: Antibacterial activity against Micrococcus luteus ATCC 4698 after 24 hrs by paper disk diffusion technique; in short: as §3
Klebsiella pneumoniae [11] = experiment: Antibacterial activity against Klebsiella pneumoniae ATCC 11298 after 24 hrs by paper disk diffusion technique; in short: as §3
Escherichia coli [12] = experiment: Antibacterial activity against Escherichia coli ATCC 25922 after 24 hrs by paper disk diffusion technique; in short: as §3
Aspergillus fumigatus [13] = experiment: Antifungal activity against Aspergillus fumigatus ATCC 46645 after 48 hrs by paper disk diffusion technique; in short: as §1
[14] = test system: Staphylococcus epidermidis; experiment: Antibacterial activity against Staphylococcus epidermidis ATCC 155 after 24 hrs by paper disk diffusion technique; in short: as §3
Pseudomonas aeruginosa [15] = experiment: Antibacterial activity against Pseudomonas aeruginosa ATCC 2853 after 24 hrs by paper disk diffusion technique; in short: as §3
Staphylococcus aureus [16] = experiment: Antibacterial activity against Staphylococcus aureus ATCC 9144 after 24 hrs by agar streak dilution method; settings: ATCC 9144, 24 h; in short: as §2
Bacillus cereus [17] = experiment: Antibacterial activity against Bacillus cereus ATCC 11778 after 24 hrs by paper disk diffusion technique; in short: as §3
Klebsiella pneumoniae [18] = experiment: Antibacterial activity against Klebsiella pneumoniae ATCC 11298 after 24 hrs by agar streak dilution method; settings: ATCC 11298, 24 h; in short: as §2
Aspergillus fumigatus [19] = experiment: Antifungal activity against Aspergillus fumigatus ATCC 46645 at 100 ug/disk after 48 hrs by paper disk diffusion technique; settings: ATCC 46645, 48 h, read-out: IZ
In short: (§4)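 Paper disc diffusion: autoclaved medium at 40–50 °C was seeded at 1 ml/100 ml with a suspension of about 10⁵ cfu/ml matched to McFarland standard and poured 3–4 mm deep. Discs impregnated with compound in dimethylformamide were placed on the set medium. There was 1 h pre-incubation at room temperature, then 48 h at 37 °C. Ketoconazole disc served as reference.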

Aspergillus niger [20] = experiment: Antifungal activity against Aspergillus niger ATCC 9029 at 100 ug/disk after 48 hrs by paper disk diffusion technique; settings: ATCC 9029, 48 h, read-out: IZ; in short: as §4

MIC [2]	MIC (Aspergillus fumigatus [3])	MIC (Aspergillus niger [5])	MIC (Bacillus cereus [6])	MIC (Micrococcus luteus [7])	MIC (Escherichia coli [8])	MIC (Pseudomonas aeruginosa [9])	MIC (Staphylococcus aureus [16])	MIC (Klebsiella pneumoniae [18])	Compound	inhibition zone (IZ) (Aspergillus niger [1])	inhibition zone (IZ) (Staphylococcus aureus [4])	inhibition zone (IZ) (Micrococcus luteus [10])	inhibition zone (IZ) (Klebsiella pneumoniae [11])	inhibition zone (IZ) (Escherichia coli [12])	inhibition zone (IZ) (Aspergillus fumigatus [13])	inhibition zone (IZ) [14]	inhibition zone (IZ) (Pseudomonas aeruginosa [15])	inhibition zone (IZ) (Bacillus cereus [17])	zone of inhibition at 100 µg/disc (Aspergillus fumigatus [19])	zone of inhibition at 100 µg/disc (Aspergillus niger [20])
24.2 mg/L (≈ 45.7 µM)	15.2 mg/L (≈ 28.7 µM)	12.7 mg/L (≈ 24 µM)	35.1 mg/L (≈ 66.3 µM)	28.1 mg/L (≈ 53.1 µM)	31.2 mg/L (≈ 59 µM)	33.4 mg/L (≈ 63.1 µM)	21.6 mg/L (≈ 40.8 µM)	28.2 mg/L (≈ 53.3 µM)	COc1cc(/C=N/n2c(-c3ccccc3)nc3c(Br)cc(Br)cc3c2=O)ccc1O	24 mm	23 mm	24 mm	23 mm	24 mm	23 mm	23 mm	19 mm	17 mm		
20.9 mg/L (≈ 41.9 µM)	10.7 mg/L (≈ 21.4 µM)	9.1 mg/L (≈ 18.2 µM)	19.3 mg/L (≈ 38.7 µM)	17.2 mg/L (≈ 34.5 µM)	21.8 mg/L (≈ 43.7 µM)	22.6 mg/L (≈ 45.3 µM)	17.3 mg/L (≈ 34.7 µM)	19 mg/L (≈ 38.1 µM)	O=c1c2cc(Br)cc(Br)c2nc(-c2ccccc2)n1/N=C/c1ccc(O)cc1	24 mm	24 mm	26 mm	27 mm	23 mm	21 mm	22 mm	25 mm	21 mm		
22.2 mg/L (≈ 43.3 µM)	12.3 mg/L (≈ 24 µM)	10.1 mg/L (≈ 19.7 µM)	31.9 mg/L (≈ 62.2 µM)	34.2 mg/L (≈ 66.6 µM)	29.9 mg/L (≈ 58.3 µM)	36.2 mg/L (≈ 70.5 µM)	32.1 mg/L (≈ 62.6 µM)	33.4 mg/L (≈ 65.1 µM)	COc1ccc(/C=N/n2c(-c3ccccc3)nc3c(Br)cc(Br)cc3c2=O)cc1	23 mm	19 mm	18 mm	20 mm	19 mm	24 mm	20 mm	16 mm	19 mm		
21.4 mg/L (≈ 42 µM)	14.6 mg/L (≈ 28.7 µM)	11.8 mg/L (≈ 23.2 µM)	21.9 mg/L (≈ 43 µM)	22.8 mg/L (≈ 44.8 µM)	20.1 mg/L (≈ 39.5 µM)	25.1 mg/L (≈ 49.3 µM)	23.8 mg/L (≈ 46.7 µM)	19.8 mg/L (≈ 38.9 µM)	O=c1c2cc(Br)cc(Br)c2nc(-c2ccccc2)n1/N=C/C=C/c1ccccc1	24 mm	20 mm	21 mm	25 mm	25 mm	22 mm	24 mm	19 mm	23 mm		
21.8 mg/L (≈ 41.3 µM)	10.9 mg/L (≈ 20.6 µM)	14.4 mg/L (≈ 27.3 µM)	32.8 mg/L (≈ 62.1 µM)	27.4 mg/L (≈ 51.9 µM)	30.2 mg/L (≈ 57.2 µM)	34.2 mg/L (≈ 64.8 µM)	22.4 mg/L (≈ 42.4 µM)	35.7 mg/L (≈ 67.6 µM)	O=c1c2cc(Br)cc(Br)c2nc(-c2ccccc2)n1/N=C/c1ccc([N+](=O)[O-])cc1	24 mm	22 mm	23 mm	20 mm	23 mm	25 mm	22 mm	21 mm	20 mm		
21.8 mg/L (≈ 41.3 µM)	11.6 mg/L (≈ 22 µM)	10.7 mg/L (≈ 20.3 µM)	23.6 mg/L (≈ 44.7 µM)	30.1 mg/L (≈ 57 µM)	19.8 mg/L (≈ 37.5 µM)	36.1 mg/L (≈ 68.4 µM)	22.6 mg/L (≈ 42.8 µM)	34.6 mg/L (≈ 65.5 µM)	O=c1c2cc(Br)cc(Br)c2nc(-c2ccccc2)n1/N=C/c1cccc([N+](=O)[O-])c1	25 mm	21 mm	23 mm	21 mm	26 mm	23 mm	22 mm	19 mm	22 mm		

Compound	MIC [2]	MIC (Aspergillus fumigatus [3])	MIC (Aspergillus niger [5])	MIC (Bacillus cereus [6])	MIC (Micrococcus luteus [7])	MIC (Escherichia coli [8])	MIC (Pseudomonas aeruginosa [9])	MIC (Staphylococcus aureus [16])	MIC (Klebsiella pneumoniae [18])	inhibition zone (IZ) (Aspergillus niger [1])	inhibition zone (IZ) (Staphylococcus aureus [4])	inhibition zone (IZ) (Micrococcus luteus [10])	inhibition zone (IZ) (Klebsiella pneumoniae [11])	inhibition zone (IZ) (Escherichia coli [12])	inhibition zone (IZ) (Aspergillus fumigatus [13])	inhibition zone (IZ) [14]	inhibition zone (IZ) (Pseudomonas aeruginosa [15])	inhibition zone (IZ) (Bacillus cereus [17])	zone of inhibition at 100 µg/disc (Aspergillus fumigatus [19])	zone of inhibition at 100 µg/disc (Aspergillus niger [20])
CC(=O)N1CCN(c2ccc(OCC3COC(Cn4ccnc4)(c4ccc(Cl)cc4Cl)O3)cc2)CC1 (configuration not stated) [KETOCONAZOLE]		0.23 mg/L (≈ 0.433 µM)	6.1 mg/L (≈ 11.5 µM)																29 mm	30 mm
